# Screens deposited in PubChem BioAssay by several laboratories.
# Wee1 stabilizer: human Wee1 degradation inhibition, primary screen; 220,000 compounds, 1.2% hits; reporter increase, % at 5 µM; HeLa Luc-Wee1K328M stability, luciferase luminescence; 100% = proteasome inhibitor MG132 effect; P30291;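 active means activation above the mean of all tested compounds plus 3 SD, set per screening run, cut at about 8.8% in these data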;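 further: cells exposed to compound for 20 h before luminescence read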
# PKD1 kinase inh: PKD1 (human) kinase inhibition. Q15139. AID 797. PKD1 kinase fluorescence polarization assay. 200,000 compounds, 0.056% hits. inhibition, % (no concentration beside the values); in the data active means inhibition above about 50%
# p97 ATPase inh: inhibitors of human p97 ATPase | recombinant p97 ATPase, Kinase-Glo ATP luminescence, 3 h | inhibition, % at 8 µM | 220,000 compounds, 0.42% hits; in the data active means inhibition above about 15%
# Target sequence (P55072 whole entry, looked up): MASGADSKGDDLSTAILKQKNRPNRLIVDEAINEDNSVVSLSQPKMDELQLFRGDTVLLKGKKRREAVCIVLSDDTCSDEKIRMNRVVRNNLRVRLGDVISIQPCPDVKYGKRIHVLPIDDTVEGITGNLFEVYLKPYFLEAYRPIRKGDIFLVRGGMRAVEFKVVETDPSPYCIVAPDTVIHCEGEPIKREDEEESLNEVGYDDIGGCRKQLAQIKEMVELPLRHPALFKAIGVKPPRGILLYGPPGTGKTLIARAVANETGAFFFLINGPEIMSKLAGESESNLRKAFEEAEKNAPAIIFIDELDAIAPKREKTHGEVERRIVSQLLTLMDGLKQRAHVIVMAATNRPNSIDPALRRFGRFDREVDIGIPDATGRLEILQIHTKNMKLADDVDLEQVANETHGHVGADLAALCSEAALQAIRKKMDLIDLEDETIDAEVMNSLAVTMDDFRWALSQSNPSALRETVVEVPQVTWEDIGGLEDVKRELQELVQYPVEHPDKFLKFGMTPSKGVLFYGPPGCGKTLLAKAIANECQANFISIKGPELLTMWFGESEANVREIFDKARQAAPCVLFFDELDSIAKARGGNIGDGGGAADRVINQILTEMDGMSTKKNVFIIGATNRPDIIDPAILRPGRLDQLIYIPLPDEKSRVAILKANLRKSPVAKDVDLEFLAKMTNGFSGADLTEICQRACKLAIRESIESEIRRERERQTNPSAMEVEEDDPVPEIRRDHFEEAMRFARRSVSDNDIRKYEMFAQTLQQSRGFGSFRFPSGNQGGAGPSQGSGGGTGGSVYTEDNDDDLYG
# RBBP9 inh: human RBBP9 hydrolase inhibition; O75884; recombinant RBBP9, FP-Rh probe fluorescence polarization; inhibition, % at 7.94 µM; 220,000 compounds, 0.2% hits; AID 1515;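 active means inhibition above the campaign mean of all tested compounds plus 3 SD, cut at about 14% in these data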
#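 Assay system: recombinant human RBBP9; Reagent: Serine-hydrolase probe FP-Rh, 375 nM pre-mixing; Doses: 7.94 µM single dose, 0.794% DMSO; Incubation: 30 min then 45 min, 25 °C; Detection: fluorescence polarization (mP), excitation 525 nm, emission 598 nm; Evaluation: percent inhibition from mP, scaled between DMSO and no-protein wells.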
# Arbovirus inh: arbovirus infection inhibition | AID 1251 | 200,000 compounds, 0.37% hits | arbovirus infection cell-based antiviral screen | inhibition, % at 10 µM; in the data active means inhibition above about 30%
# DTT redox prof: compounds producing H2O2 with reducing agent – biochemical, NIH compound library profiling, artefact control for MLSCN library redox annotation, primary screen; DTT-dependent redox cycling H2O2, phenol red/HRP absorbance; 100% = 100 µM peroxide control, 0% = buffer; activation, % at 10 µM; 200,000 compounds, 0.03% hits; AID 878;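 active means activation of at least 50% relative to the plate's high and low controls in the primary single-dose screen; inactive means activation below 50%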;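 further: compound incubated with DTT at 0.8 mM final as the reducing agent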
# p97 inh conf: confirmation of human p97 ATPase inhibitors; shares compounds with p97 ATPase inh; AID 1517; inhibition, % at 8 µM; 760 compounds, 44% hits; recombinant p97 ATPase, Kinase-Glo ATP luminescence;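 active means percent inhibition of p97 ATPase above a set limit, the primary screen's mean plus 3 SD, cut at about 15% in these data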
# RBBP9 inh conf: confirmation of human RBBP9 inhibitors | shares compounds with RBBP9 inh | recombinant RBBP9, FP-Rh probe fluorescence polarization | inhibition, % at 7.94 µM | 410 compounds, 36% hits | AID 1537;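 active means inhibition above the hit cutoff derived for the primary screen, cut at about 15% in these data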
# Numbers stand for hits; i = inactive; nt = no result given. An excerpt weighted towards active compounds, which were near 2.2% of everything screened.
SMILES,Wee1 stabilizer,PKD1 kinase inh,p97 ATPase inh,RBBP9 inh,Arbovirus inh,DTT redox prof,p97 inh conf,others
Cc1ccc(OP(=O)(NCc2ccccc2)Oc2ccc(C)cc2)cc1,i,i,i,i,i,i,nt,
Cc1[nH]c2ccccc2c1C(=O)C(=O)N1CC2CC(C1)c1cccc(=O)n1C2 (stereo not given),i,i,i,i,i,i,nt,
CC/C(=N\Nc1ccccc1)c1c(O)n(-c2ccc(OC)cc2)c(=O)[nH]c1=O,i,nt,i,i,nt,nt,nt,
CCN(CC)C(=O)c1ccc2c(c1)C1C(Cl)C(Sc3ccccc3[N+](=O)[O-])CC1C(C(=O)O)N2 (stereo not given),i,nt,i,28,nt,nt,nt,RBBP9 inh conf=i
CC(C)c1ccc(N2C(=O)NC(=O)/C(=C/C=C/c3ccco3)C2=O)cc1,i,i,16,i,i,i,i,
CC(=O)Nc1ccccc1C(=O)C(=O)Nc1cccc(C(=O)N2CCC3(CC2)OCCO3)c1,i,i,i,i,i,i,nt,
CCN(CC)C(=O)c1ccc(N2C(=O)C3CC=C(Cl)CC3C2=O)cc1 (stereo not given),i,i,16,i,i,i,i,
O=[N+]([O-])c1cccc(CN2CCN(Cc3ccc(Br)cc3)CC2)c1,i,i,i,i,i,i,nt,
CC(=O)N1N=C(c2c(O)n(C)c(=O)n(C)c2=O)CC1c1ccccc1 (stereo not given),i,nt,i,i,nt,nt,nt,
O=c1[nH]c(O)c(C=Nc2ccccc2Oc2ccccc2)c(=O)[nH]1,i,nt,i,i,nt,nt,nt,
CC(C)(C)P(=O)(NCc1ccccc1)c1ccccc1 (stereo not given),i,i,16,i,i,i,i,
